# Cl transport mod: KCC2 (human) Cl- transport modulation | AID 1456 | 190,000 tested, 2.2% active | Q9H2X9 | B-score of Tl+ flux slope (higher = more flux/activation; lower = inhibition) at 10 µM | KCC2 cells, thallium flux FluoZin-2 fluorescence;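 active means thallium flux slope and its plate-corrected score both differing from the plate sample mean at a set confidence after two filtering rounds, in either direction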;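 further: slope of fluorescence scaled to starting intensity during 10 to 20 s after thallium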
# b-catenin transl: modulators of beta-catenin nuclear translocation | nuclear translocation activity, % at 5 µM | 190,000 tested, 0.3% active | AID 1665 | HeLa beta-catenin nuclear translocation, immunofluorescence imaging;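 active means nuclear translocation activity above 50% at 5 µM, with a well cell count of 50 or more; inconclusive means wells under 50 cells across six images, flagged as toxic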;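 further: per-cell ratio of nuclear to cytoplasmic median beta-catenin stain intensity; plate controls were DMSO negative control for no effect and GSK-3 inhibitor IX positive control for full effect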
#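 assay system = human HeLa cells, endogenous beta-catenin | times = compound treatment 24 h, 37°C, 5% CO2 | detection = Anti-beta-catenin immunofluorescence on PFA-fixed, Triton-permeabilized cells, DAPI nuclei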
# Pf gametocyte: P. falciparum stage V gametocyte viability inhibition. inhibition, % at 10.9 µM. 150,000 tested, 0.065% active. P. falciparum stage V gametocytes, ATP luminescence, 24 h;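 active means inhibition above the mean plus 3 SD of compounds within the control limits, set per campaign, cut at about 38% in these data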;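 further: 0% = DMSO wells and 100% = medium only without gametocytes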
# MT stabilizer: stabilizes microtubules in HeLa cells; HeLa tubulin immunostaining HCS, 24 h; share of cells brighter than vehicle mean+2SD; % tubulin-high responders, % at 10 µM; 200,000 tested, 0.83% active; AID 2205;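 active means plate Z-score above 3 for both tubulin-high and condensed-nucleus cell shares, with cell loss under 80%, at 10 µM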;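 further: anti alpha tubulin signal scored within the nucleus-defined area of each cell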
# WT yeast gro inh: growth inhibition of WT yeast, mitochondrial fusion screen; inhibition, % at 10 µM; 190,000 tested, 2.1% active; mitochondrial fusion phenotypic screen, WT strain; AID 1362; in the data active means inhibition above about 58%; tested in S. cerevisiae
# KCC2 secondary: KCC2 (human) modulation, secondary assay; shares compounds with Cl transport mod; 3,700 tested, 15% active; normalised thallium flux (F/F0 slope) at 10 µM; HEK293-KCC2, thallium flux, FluoZin2 fluorescence; active compounds read high;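 active means thallium flux slope above the same plate's solvent-only control mean plus 3 SD; inconclusive means the two replicate wells disagree; inactive means no significant difference from solvent-only control wells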
# KCC2 bumet counter: thallium flux despite bumetanide block in KCC2 cells, secondary assay 3; shares compounds with Cl transport mod; HEK293-KCC2 + bumetanide/ouabain, thallium flux FluoZin2; active compounds read high; normalized thallium flux at 10 µM; 3,700 tested, 49% active; AID 1714;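 active means thallium entry rate above the same plate's blocked-transporter control wells by more than 3 SD; inconclusive means the two repeat wells disagree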;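 further: raw slope of fluorescence over initial fluorescence between 10 and 20 s after thallium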
# KCC2 secondary2: KCC2 (human) modulation, second secondary assay | shares compounds with Cl transport mod | HEK293-KCC2, thallium flux FluoZin2 fluorescence; actives lie on both sides; F/F0 rise rate, 10–20 s post-thallium | normalized thallium flux at 10 µM | 3,700 tested, 23% active | AID 1715;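 active means thallium flux slope more than 3 SD above or below the plate's solvent-only control mean, mostly below; inconclusive means the two repeat wells disagreed; inactive means no significant shift from solvent-only controls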;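 further: raw slope with 0.1% DMSO as baseline and bumetanide as block control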
# HEK counter1: parental HEK flux effect, counter-screen; shares compounds with Cl transport mod; HEK293 parental cells, thallium flux FluoZin2, ouabain; baseline-ratio fluorescence slope, 10–20 s after thallium; thallium flux rate (normalised fluorescence) at 10 µM; 3,700 tested, 46% active; AID 1716;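 active means thallium flux rate significantly above the same plate's solvent-only control wells, beyond their mean plus 3 SD; inconclusive means the two replicate wells gave conflicting results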
# KCC2 retest ouab: modulates human KCC2 on retest with ouabain; shares compounds with Cl transport mod; HEK293-KCC2, thallium flux FluoZin2 fluorescence; bidirectional: low = inhibitor, high = activator; raw Tl+ flux slope (below DMSO = inhibition, above = activation) at 10 µM; 3,700 tested, 48% active; AID 1717;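 active means thallium flux slope beyond 3 SD from same-plate DMSO control mean in most replicates, usually higher, sometimes lower; inconclusive means repeat tests gave conflicting results; inactive means no significant difference from controls in most replicates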;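 further: slope of initial-normalized fluorescence between seconds 10 and 20 after thallium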
# HEK counter2: acts in parental HEK cells, second KCC2 counter-screen | thallium flux slope at 10 µM | 3,700 tested, 33% active | shares compounds with Cl transport mod | AID 1718 | HEK293 parental, thallium flux FluoZin-2 fluorescence slope;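 active means thallium flux slope above the same plate's solvent-control mean plus 3 SD in both duplicate wells; inconclusive means duplicate wells that disagreed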;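 further: run without ouabain in cells lacking the KCC2 cotransporter; slope of fluorescence scaled to its starting value between 10 and 20 s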
# Numbers without * were called inactive; ? = inconclusive; nt = not tested or not shown. Sampled rows, rich in hits. Any-hit rate of the full collection: about 4%.
SMILES,Cl transport mod,b-catenin transl,Pf gametocyte,MT stabilizer,WT yeast gro inh,KCC2 secondary,KCC2 bumet counter,KCC2 secondary2,HEK counter1,KCC2 retest ouab,HEK counter2
C=CCn1c(O)c(N=NC(=S)Nc2cccc(OC)c2)c2ccccc21,71*,-4,7,3,-1,0.02*,0.11*,0.031,0.041*,0.052*,0.013*
CN(C)/C=C/C1=CC(=O)CC(C)(C)C1,-0.036,0,-17,2,-5,nt,nt,nt,nt,nt,nt
N#C/C(=C\c1cccs1)C(=O)Nc1nccs1,10*,0,5,4,8,0.012*,0.019*,0.035,0.013*,?,0.012*
Cc1ccc(CNC(=O)c2cc3c(=O)n(C)c4ccccc4c3n2C)o1,-4.3*,nt,nt,4,-4,0.01,0.0068,0.028,0.0076,0.022*,?
NC(=S)Nc1ncc(C(F)(F)F)cc1Cl,16*,-3,-26,3,10,0.0065,0.059*,0.047*,0.036*,0.047*,0.039*
CCCc1cc(-c2n[nH]c(=S)n2-c2cccc(C)c2)cs1,106*,0,16,1,57,0.022*,0.2*,0.04,0.058*,0.062*,0.017*
CCOc1cc(C2c3c(n[nH]c3C)C(=O)N2c2ccc(C)cc2)ccc1O (stereo not given),-0.73,nt,-11,1,-3,nt,nt,nt,nt,nt,nt
O=C(Nc1ccc(Cc2ccncc2)cc1)c1cccc([N+](=O)[O-])c1,-4.2*,0,-2,6,16,0.0049,?,0.024*,0.0079,?,0.011
Cn1c(=O)c(C(=O)CSc2nncs2)c(N)n(Cc2ccccc2)c1=O,0.036,-2,22,2,19,nt,nt,nt,nt,nt,nt
O=c1sc(Nc2ccccc2)nc2ccccc12,nt,-2,11,3,-8,nt,nt,nt,nt,nt,nt
O=C(/C=C/c1ccccc1)Nc1nnc(-c2ccco2)o1,2.8*,-4,-12,3,-3,0.007,0.0083*,0.028,?,0.019,0.01
COc1ccc(CN(C(=O)c2ccc(-c3ccccc3)[nH]2)C(C(=O)NC(C)(C)C)c2ccncc2)cc1 (stereo not given),-4.9*,-2,16,3,7,0.0085,0.0072,?,0.0073,0.016*,0.01
O=C(Cc1csc(Nc2nc(=S)[nH]c3ccccc23)n1)N1CCN(c2cccc(C(F)(F)F)c2)CC1,12*,-2,8,7,12,0.007,0.014*,0.036,0.022*,0.027*,0.018*
O=C(CON=C1c2ccccc2-c2ccccc21)NC12CC3CC(CC(C3)C1)C2,0.019,0,-2,3,42,nt,nt,nt,nt,nt,nt
O=C(Nc1ccccc1)Nc1cccc(C(F)(F)F)c1,0.42,-3,-5,2,38,nt,nt,nt,nt,nt,nt
C/C(=N\N1CCN(c2ccccc2)CC1)c1ccncc1,0.57,0,9,2,-10,nt,nt,nt,nt,nt,nt
O=C(Cn1cnc2c(nnn2Cc2ccccc2)c1=O)N1CCCc2ccccc21,-4.5*,-4,nt,3,2,0.0067,0.0051,0.022*,0.008,?,0.011
Cc1ccc(CSCC(=O)N2CCN(c3ccc(F)cc3)CC2)cc1,-0.7,0,-1,3,12,nt,nt,nt,nt,nt,nt
CCCCOc1ccc(C(C)NC(=O)C2CCCN(S(=O)(=O)CCC)C2)cc1 (stereo not given),0.59,0,4,3,2,nt,nt,nt,nt,nt,nt
O=C(Cc1ccc(Br)cc1)N1CCN(c2ccccc2O)CC1,0.084,2,nt,1,6,nt,nt,nt,nt,nt,nt
CC[C@@H]1CC=C[C@H]2[C@H]1C(=O)N(Cc1ccccc1)[C@H]2c1ccc2ccccc2c1,-0.044,-1,nt,nt,nt,nt,nt,nt,nt,nt,nt
COc1ccc2c(Cl)c(C(=O)N/N=C/c3ccc4c(c3)OCO4)sc2c1,-0.46,-1,-14,12,-3,nt,nt,nt,nt,nt,nt
O=C(Nc1ncc2c(n1)-c1ccccc1CC2)c1cccc(Cl)c1,-4.4*,nt,-12,44*,9,0.0065,0.0045,0.022*,0.0062,0.013*,0.0087
N#C/C(=C(/O)COc1ccccc1)c1nc2ccccc2s1,-5.4*,-2,-13,6,-5,?,0.0046,0.022*,0.0077,0.017,0.01
Cc1noc(C)c1CSc1ncnc2sc3c(c12)CCCCC3,78*,-3,1,4,42,0.033*,0.16*,?,0.078*,0.11*,0.028*
SMILES,Cl transport mod,b-catenin transl,Pf gametocyte,MT stabilizer,WT yeast gro inh,KCC2 secondary,KCC2 bumet counter,KCC2 secondary2,HEK counter1,KCC2 retest ouab,HEK counter2
Cc1ccc(-c2ccc(SCC(=O)Nc3nonc3C)nn2)cc1,-5.7*,1,-15,3,-4,0.0055,0.004,0.023*,0.0058*,0.013*,0.0095
Cc1ccc(-n2ncc3c(SCc4cccc(C)c4)ncnc32)cc1,6.6*,-3,-25,3,-7,0.0074,0.022*,0.042*,0.022*,0.031*,0.026*
Cc1[nH]c(=O)[nH]c(=O)c1S(=O)(=O)NCC12CC3CC(CC(C3)C1)C2,0.36,nt,-18,6,18,nt,nt,nt,nt,nt,nt
COC(=O)c1c(NC(=S)NN2CCN(C)CC2)sc2c1CCC(C)C2 (stereo not given),0.3,0,-4,3,98,nt,nt,nt,nt,nt,nt
O=C1CC(c2cc(Br)ccc2F)c2cc3c(cc2N1)CCC3 (stereo not given),nt,38,nt,13,-2,nt,nt,nt,nt,nt,nt
CC(=O)CCn1c(=O)n(CCC(C)=O)c(=O)n(CCC(C)=O)c1=O,0.73,1,-19,4,-8,0.0094,?,0.035,0.0083,0.024,?
Cn1c(N)c(C(=O)c2ccc(C#N)cc2)c(=O)n(C)c1=O,0.037,0,35,2,-14,nt,nt,nt,nt,nt,nt
CN(c1ccccc1)S(=O)(=O)c1ccc(Cl)c(C(=O)Nc2nc3ccccc3[nH]2)c1,-4.4,2,8,4,-1,nt,nt,nt,nt,nt,nt
O=C(NNC(=O)c1ccco1)c1ccccc1,0.98,1,24,4,5,nt,nt,nt,nt,nt,nt
COC(=O)C1=C(C(=O)OC)C(c2ccc(OC)c(OC)c2)c2sc(=O)[nH]c2S1 (stereo not given),-0.15,0,15,4,0,nt,nt,nt,nt,nt,nt
COc1ccc(/C=N/NC(=O)CCSc2nc3ccccc3s2)cc1OC,-1.2,2,-8,2,8,nt,nt,nt,nt,nt,nt

# Source: PubChem BioAssay (several laboratories)
